# PolyA inhibitor = polyadenylation inhibitors in yeast reporter cells, primary screen, luminescence, S. cerevisiae. S. cerevisiae SKY197-pL101 polyadenylation reporter, beta-gal luminescence; efflux-impaired pdr1/pdr3 knockout yeast; score 100 = 6 SD above DMSO. 300,000 tested, 0.02% active. AID 1875, 2009. activity score, % at 12 µM;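 active = lowest replicate activity score at least 50, where 100 means six control SD above control mean; inconclusive = lowest score under 50 but half or more replicates reach 50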;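 note: yeast exposed to compound for 9 h at 30 °C; higher score means more reporter readthrough which indicates perturbed polyadenylation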
# T cruzi repl = inhibitors of intracellular T. cruzi growth, primary screen, luminescence, NIH3T3 host cells. T. cruzi beta-gal in NIH3T3, 90 h. inhibition, % (test concentration not listed). 300,000 tested, 1.4% active;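 active = mean inhibition across valid replicates above about 55%, limit read from the data; inconclusive = mean below that limit but half or more replicates reach it; inactive = mean below it, under half of replicates reach it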;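 note: signal also drops with host cell toxicity which is not excluded here; 0% = plate median of DMSO wells and 100% = zero luminescence signal; higher percent means less beta-gal luminescence so fewer parasites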
#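 compound dosing = single 50 nL compound addition per well in DMSO | material = NIH/3T3 host cells with β-galactosidase reporter T. cruzi | input = 5,000 host fibroblasts per well | timing = ≥90 h infection period, 3 h prior cell attachment | read-out basis = percent inhibition of parasite-derived β-gal signal | detection = GalScreen β-gal luminescence, detergent lysis, 60 min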
# HDAC3 inhib = HDAC3 deacetylase inhibitors, primary screen, biochemical, fluorescence, cell-free homogeneous; Histone deacetylase 3 (Homo sapiens), O15379; inhibition, % at 8.3 µM; recombinant HDAC3, fluorogenic peptide/trypsin coupled; 320,000 tested, 0.15% active; in the data active = inhibition above about 26%, passing the limit was not always enough; inconclusive = no clear call, values can overlap the other calls
# Target sequence (O15379 whole entry, looked up): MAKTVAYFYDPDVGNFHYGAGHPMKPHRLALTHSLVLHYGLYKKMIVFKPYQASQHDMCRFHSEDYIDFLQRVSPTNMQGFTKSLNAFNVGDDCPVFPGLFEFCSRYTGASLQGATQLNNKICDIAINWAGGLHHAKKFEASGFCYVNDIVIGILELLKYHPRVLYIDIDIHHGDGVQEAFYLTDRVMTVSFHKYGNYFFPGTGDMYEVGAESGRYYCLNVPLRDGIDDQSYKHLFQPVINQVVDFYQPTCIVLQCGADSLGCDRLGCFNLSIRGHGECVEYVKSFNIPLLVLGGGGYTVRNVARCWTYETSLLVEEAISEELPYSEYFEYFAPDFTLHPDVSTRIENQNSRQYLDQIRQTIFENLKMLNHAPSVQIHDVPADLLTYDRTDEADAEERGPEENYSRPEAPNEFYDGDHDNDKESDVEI
# Efflux pump mplx = inhibitors of Candida efflux pumps in yeast, primary screen, S. cerevisiae, Nile Red, multiplex; S. cerevisiae Candida pump triplex; inhibition, % at 10 µM; 330,000 tested, 0.44% active;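 active = plate passing quality check with inhibition over a set limit, or well fluorescence over plate mean plus 4 SD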;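 note: Nile Red retained in pooled yeast measured as flow cytometry median fluorescence; 0% = buffer negative control and 100% = Enniatin B positive control; higher means more Nile Red kept so more efflux inhibition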
# AI-2 QS mod = Vibrio harveyi AI-2 quorum sensing modulators, primary screen, JMH597 strain, luminescence/OD600 ratio. Vibrio harveyi JMH597 AI-2 luminescence/OD600 ratio, 9 h; hits give low values; strain lacks LuxN and CqsS sensors; 0 = neutral-control median. activity change, % at 7.5 µM. 300,000 tested, 0.4% active; in the data active = activity change below about -75%, passing the limit was not always enough; inconclusive = no clear call, values can overlap the other calls;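 note: luminescence divided by OD600 gain over 9 h not by final OD600 alone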
# Cmpd fluor yeast = compound fluorescence in yeast efflux pump counter-screen; shares compounds with Efflux pump mplx; fluorescence ratio to DMSO, % at 10 µM; 1,700 tested, 4% active; S. cerevisiae AD/pABC3, flow cytometry;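 active = fluorescence ratio to DMSO above its plate's cutoff, the plate mean ratio plus 5 SD, cut at about 210% in these data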;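 note: unstained yeast with no Nile Red so the signal is compound autofluorescence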
# Mdr1 pump inh = inhibitors of Candida albicans Mdr1 efflux, confirmation, flow cytometry, singleplex, Cherry Pick1 set; shares compounds with Efflux pump mplx; S. cerevisiae AD/CaMDR1, Nile Red efflux; inhibition, % at 10 µM; 1,700 tested, 1% active; in the data active = inhibition above about 26%;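 note: 0% = DMSO vehicle and 100% = reference inhibitor; higher means more Nile Red retained so more efflux inhibition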
# Cdr2 pump inh = inhibitors of Candida albicans Cdr2 efflux pump, confirmation, S. cerevisiae AD/CaCDR2, flow cytometry, cherry pick 1, singleplex; shares compounds with Efflux pump mplx; Nile Red retention; Nile Red retention ratio vs DMSO, % at 10 µM; 1,700 tested, 4% active; AID 588520, 2011; in the data active = Nile Red retention ratio vs DMSO above about 190%;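 note: higher ratio means more blocking of Cdr2 efflux of the dye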
# Cdr1 pump inh = inhibitors of Candida albicans Cdr1 efflux pump, confirmation, S. cerevisiae AD/CaCDR1, flow cytometry, cherry pick 1, singleplex; AID 588522, 2011; inhibition, % at 10 µM; Nile Red efflux; shares compounds with Efflux pump mplx; 1,700 tested, 1% active;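 active = inhibition above the screen-wide mean plus twice its standard deviation, cut at about 32% in these data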
# * = called active by the depositor; u = inconclusive; x = not tested or not shown; + = active, no number. This is a sample that favours compounds with a hit; in the whole collection about 2.2% have one here.
SMILES,PolyA inhibitor,T cruzi repl,HDAC3 inhib,Efflux pump mplx,AI-2 QS mod,Cmpd fluor yeast,Mdr1 pump inh,Cdr2 pump inh,Cdr1 pump inh
CC[C@@]1(C(=O)OC)N[C@H](CN(C)C(=O)Nc2ccc(F)cc2)[C@@H]2C(=O)N(C)C(=O)[C@@H]21,x,x,-2.3,0.1,x,x,x,x,x
Cc1ccc(Cn2nnc3c(=O)[nH]c(C4CCN(S(=O)(=O)c5cc(C)ccc5C)CC4)nc32)cc1,14.8,-5.2,u,0.0,68.9,x,x,x,x
O=C(C1CCC1)N1CCc2cc(S(=O)(=O)NCc3ccccn3)ccc21,16.3,11.8,1.1,0.7*,27.4,109.0,-0.2,101.7,0.0
O=C(NC(=O)c1ccccc1)Nc1cccc(S(=O)(=O)N2CCCCC2)c1,-4.7,-5.5,0.6,0.0,20.2,x,x,x,x
COc1cc(N)ccc1Cc1ccc(N)cc1OC,8.8,8.0,-2.3,0.5*,3.9,101.1,-0.2,114.4,0.0
O=C(Nc1ccc(C2=NCCN2)cc1)c1ccc(Cl)c(C(=O)Nc2ccc(C3=NCCN3)cc2)c1,-12.8,-5.3,18.7,-0.4,34.8,x,x,x,x
COc1ccc(CC(=O)O/N=C(\N)c2ccc(Br)cc2)cc1OC,4.9,-10.1,-4.1,0.1,-41.3,x,x,x,x
CCOC(=O)C(C)Sc1cc(CS(=O)(=O)c2ccccc2)nc(-c2ccccc2)n1 (configuration not stated),-12.4,17.5,1.6,0.1,37.6,x,x,x,x
CCn1c(CNC(=O)c2ccc(OC)cc2)nnc1SCC(=O)c1ccccc1,10.8,2.4,-0.9,-0.1,24.4,x,x,x,x
Cc1ccc(C(C)C)c(OCCNCCc2ccccc2)c1,-19.8,47.6,2.4,0.1,x,x,x,x,x
CN(C(=O)C(C)(C)C)C1c2c(ccc3ccccc23)OCC1CO (configuration not stated),-8.5,3.5,6.1,-0.1,8.0,x,x,x,x
O=C(Nc1ccccc1O)c1cc2cc(Br)ccc2oc1=O,13.6,-16.4,-3.2,1.3*,-6.9,113.2,0.7,116.6,0.2
S=C(NCC1CCCO1)N1CCc2ccccc2C1 (configuration not stated),-5.6,-9.0,1.0,0.1,21.7,95.0,-0.2,89.3,-0.1
c1ccc(CN2CCN(c3ncccn3)CC2)cc1,4.7,-22.9,3.0,0.0,15.8,x,x,x,x
O=C(COC(=O)C1CC1)Nc1ccc(Cl)cn1,x,x,1.4,0.0,x,x,x,x,x
Cn1cccc1/C=C1\SC(=S)N(NC(=O)c2ccc(F)cc2)C1=O,4.5,x,8.6,0.0,5.5,91.9,-0.1,86.9,-0.1
Cc1ccc(C)c(C(=O)C(C)OC(=O)CN2C(=O)NC3(CC(C)CC(C)(C)C3)C2=O)c1 (configuration not stated),12.2,0.8,7.1,0.4,18.1,x,x,x,x
O=C(NCC(=O)N(c1cccnc1)C(C(=O)NC1CCCC1)c1ccccc1F)c1ccco1 (configuration not stated),5.1,11.7,-3.4,-0.1,15.3,x,x,x,x
CC(C)COC(=O)c1ccccc1N1C(=O)C2C3CCC(C3)C2C1=O (configuration not stated),-9.1,-7.0,1.7,12.6*,20.9,104.5,-0.1,94.1,0.1
COc1cccc(C2CCCCN2Cc2nc(-c3ccc(C)o3)oc2C)c1 (configuration not stated),-5.8,11.3,2.1,0.0,15.9,x,x,x,x
Cc1ccc(CNC(=O)C2CN(S(C)(=O)=O)c3cc(Cl)ccc3O2)cc1 (configuration not stated),-3.9,2.2,-0.7,-0.1,4.2,x,x,x,x
COC(=O)[C@H]1[C@H]2C[C@@H]3c4[nH]c5cc(OC)ccc5c4CCN3C[C@H]2C[C@@H](OC(=O)/C=C/c2cc(OC)c(OC)c(OC)c2)[C@@H]1OC,x,x,4.5,0.2,x,x,x,x,x
CCC1=C(OC(=O)N(CC)CC)N2C(=O)OC(=NCCc3c[nH]c4ccccc34)[C@]2(Cc2ccccc2)[C@H]2C1=CC[C@H]1C(=O)N(CC(=O)OC)C(=O)[C@H]12,0.2,18.6,u,7.3*,13.5,113.1,1.8,135.3,0.5
COc1ccc(N/C=C/C(=O)c2ccc(Cl)cc2)cc1,-6.3,-13.7,-1.5,15.2*,36.8,94.0,0.1,99.6,0.0
Cc1ccc(NCc2nc3ccccc3n2C)cc1C,-2.4,6.1,-11.3,0.3,24.6,x,x,x,x
SMILES,PolyA inhibitor,T cruzi repl,HDAC3 inhib,Efflux pump mplx,AI-2 QS mod,Cmpd fluor yeast,Mdr1 pump inh,Cdr2 pump inh,Cdr1 pump inh
Cc1ccc(S(=O)(=O)Nc2cc(-c3ccccc3)nn2C)cc1,34.2,-25.4,3.0,0.5*,0.1,96.6,-0.2,97.7,0.0
Cc1ccc(SCC2(O)CCN(S(=O)(=O)c3ccc(Cl)cc3)CC2)cc1,19.0,11.1,9.2,-0.1,11.2,x,x,x,x
Cc1ccc(Cn2nnc3c(=O)[nH]c(C4CCN(S(=O)(=O)c5ccc(F)cc5)CC4)nc32)cc1,3.2,-3.3,5.9,-0.1,31.1,100.3,-0.2,116.0,0.0
O=C(N/N=C/c1cc2ccccc2nc1Cl)[C@H]1C[C@@H]1c1ccccc1,0.5,22.7,6.0,-0.2,10.8,x,x,x,x
Cc1ccc(S(=O)(=O)N(CC(=O)N/N=C/c2cccc3c2OCCO3)c2ccccc2F)cc1,-1.6,7.7,-1.2,0.5*,31.3,89.9,-0.1,108.3,-0.1
CC(C)c1ccc([N+](=O)[O-])cc1S(=O)(=O)N1CCN(C)CC1,-12.0,3.5,1.0,0.0,13.8,x,x,x,x
Cc1ccc(C)c(S(=O)(=O)/N=C2\C=C(NS(=O)(=O)c3ccccc3)C(=O)c3ccccc32)c1,-12.1,-9.0,1.2,0.1,18.2,x,x,x,x
O=C(COc1ccc(-c2ccccc2)cc1)NNC(=O)Nc1ccc(F)cc1F,-9.5,-13.9,-13.7,3.0*,38.3,109.0,0.0,110.2,0.0
Cc1nnc(SCC(=O)NCc2ccccc2Cl)[nH]c1=O,x,-4.9,2.3,-0.1,27.8,x,x,x,x
COc1ccccc1NC(=O)c1ccccc1NC(=O)c1cc(Cl)ccc1NC(=O)c1ccco1,4.6,3.1,-0.4,0.5*,8.2,100.3,0.0,96.3,0.0
